Converted amounts (≈) assume the structure as drawn.
Assays:
Bacillus subtilis [1] = experiment: Bactericidal activity against Bacillus subtilis ATCC 6051 after 18 to 20 hrs by broth microdilution method; type: functional
Streptococcus pneumoniae [2] = experiment: Bactericidal activity against Streptococcus pneumoniae R6 after 18 to 20 hrs by broth microdilution method; type: functional
Staphylococcus aureus [3] = experiment: Antibacterial activity against methicillin-resistant Staphylococcus aureus 1653 after 18 to 20 hrs by broth microdilution method; type: functional
How it was run: (§1)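 EUCAST broth microdilution in LB broth. Inoculum from 20–24 h colonies on 5% sheep blood BHI agar, final 3×10^4 CFU/mL, 18–20 h aerobic at 37 °C, plate reader, at least duplicate.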

Escherichia coli [4] = experiment: Antibacterial activity against Escherichia coli DH10beta harboring pHuLUC3 after 18 to 20 hrs by microdilution method; type: functional
How it was run: (§2)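 EUCAST broth microdilution in LB broth. Inoculum prepared by direct colony suspension from 20–24 h LB agar (E. coli DH10β) or 5% sheep blood BHI agar (MRSA USA300) growth. Final inoculum 2×10^4 CFU/mL, 18–20 h aerobic at 37 °C, growth read on a plate reader, at least duplicate.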

[5] = Stability of the compound in solid state; type: physicochemical
[6] = test system: Mycolicibacterium smegmatis; experiment: Antimycobacterial activity against Mycobacterium smegmatis MC2 155 after 94 to 98 hrs by microdilution method; type: functional; settings: str. MC2 155
How it was run: (§3)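 Microdilution in TSB broth. Inoculum from colonies grown 96 h on TSA, final 1×10^5 CFU/mL, aerobic 94–98 h at 37 °C, growth read on a plate reader, at least duplicate.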

Staphylococcus aureus [7] = experiment: Antibacterial activity against methicillin-resistant Staphylococcus aureus USA300 after 18 to 20 hrs by microdilution method; type: functional; how it was run: as §2
Staphylococcus aureus [8] = experiment: Bactericidal activity against methicillin-resistant Staphylococcus aureus USA300 after 18 to 20 hrs by microdilution method; type: functional; how it was run: as §2
[9] = Stability of the compound in water; type: physicochemical; settings: buffer
Pseudomonas aeruginosa = experiment: Antibacterial activity against Pseudomonas aeruginosa PA0001 after 18 to 20 hrs by broth microdilution method; type: functional
How it was run: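 EUCAST broth microdilution in LB broth. Inoculum from 20–24 h LB agar colonies (CLSI direct colony suspension), final 3×10^4 CFU/mL. Aerobic incubation 18–20 h at 37 °C, plate-reader read-out, at least one duplicate.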

Acinetobacter baumannii [10] = experiment: Antibacterial activity against Acinetobacter baumannii ATCC BAA-1605 after 18 to 20 hrs by broth microdilution method; type: functional
How it was run: (§4)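 Broth microdilution per EUCAST in TSB broth. Inoculum prepared by CLSI direct colony suspension from 20–24 h TSA colonies, final 3×10^4 CFU/mL. Aerobic incubation for 18–20 h at 37 °C, growth read on plate reader, at least one duplicate.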

Escherichia coli [11] = experiment: Antibacterial activity against N43 CGSC 5583 knock out Escherichia coli after 18 to 20 hrs by microdilution method; type: functional
How it was run: (§5)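 Broth microdilution per EUCAST in LB broth. Inoculum from 20–24 h colonies by CLSI direct colony suspension (LB agar for E. coli), final 2×10^4 CFU/mL. Read after 18–20 h aerobic incubation at 37 °C on plate reader, at least one duplicate.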

Klebsiella pneumoniae [12] = experiment: Antibacterial activity against Klebsiella pneumoniae ATCC 700603 after 18 to 20 hrs by broth microdilution method; type: functional; how it was run: as §4
[13] = Solubility of the compound in water; type: physicochemical; settings: buffer
Acinetobacter baumannii [14] = experiment: Antibacterial activity against Acinetobacter baumannii ATCC 19606 after 18 to 20 hrs by broth microdilution method; type: functional; settings: ATCC 19606 = CIP 70.34 = JCM 6841; how it was run: as §4
Bacillus subtilis [15] = experiment: Antibacterial activity against Bacillus subtilis ATCC 6051 after 18 to 20 hrs by broth microdilution method; type: functional; how it was run: as §5
Enterococcus faecalis [16] = experiment: Antibacterial activity against vancomycin resistant Enterococcus faecalis 501 after 18 to 20 hrs by broth microdilution method; type: functional
How it was run: (§6)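 EUCAST microdilution in BHI broth. Inoculum from 20–24 h colonies on 5% sheep blood BHI agar, final 3×10^4 CFU/mL, 18–20 h aerobic at 37 °C, plate reader, at least duplicate.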

Escherichia coli [17] = experiment: Antibacterial activity against Escherichia coli D22 after 18 to 20 hrs by microdilution method; type: functional; how it was run: as §5
[18] = test system: Mycolicibacterium smegmatis; experiment: Bactericidal activity against Mycobacterium smegmatis MC2 155 after 96 hrs by microdilution method; type: functional; settings: str. MC2 155, 96 h; how it was run: as §3
Streptococcus pneumoniae [19] = experiment: Antibacterial activity against Streptococcus pneumoniae R6 after 18 to 20 hrs by broth microdilution method; type: functional
How it was run: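 Broth microdilution per EUCAST in BHI broth. Inoculum from colonies on BHI agar with 5% sheep blood, final 5×10^4 CFU/mL. Read after 18–20 h anaerobic incubation at 37 °C.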

Staphylococcus aureus [20] = experiment: Induction of membrane integrity impairment in Staphylococcus aureus USA300 assessed as cells with intact membrane at 2 ug/ml measured after 30 mins by Baclight assay relative to control; type: functional
How it was run: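 LIVE/DEAD BacLight fluorescence assay. Dye was then added and incubated 15 min in the dark at room temperature. Intact membrane % came from a live/dead (isopropanol-killed) standard curve, at least triplicate, mean±SD.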

[21] = Stability of the compound in organic solvent; type: physicochemical
Staphylococcus aureus [22] = experiment: Bactericidal activity against methicillin-resistant Staphylococcus aureus 1653 after 18 to 20 hrs by broth microdilution method; type: functional; how it was run: as §1
Klebsiella pneumoniae [23] = experiment: Antibacterial activity against Klebsiella pneumoniae ATCC 13882 after 18 to 20 hrs by broth microdilution method; type: functional; how it was run: as §4
Saccharomyces cerevisiae = experiment: Antibacterial activity against Saccharomyces cerevisiae after 18 to 20 hrs by microdilution method
How it was run: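 Microdilution in YEP broth against wild-type yeast grown on YEP agar. Final inoculum 1×10^5 CFU/mL. Read after 18–20 h aerobic incubation at 30 °C on plate reader, at least one duplicate.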

[24] = test system: Mycolicibacterium smegmatis; experiment: Antimycobacterial activity against Mycobacterium smegmatis MC2 155 after 3 days by broth macrodilution method; type: functional; settings: str. MC2 155, 72 h
Escherichia coli [25] = experiment: Bactericidal activity against Escherichia coli D22 after 18 to 20 hrs by microdilution method; type: functional
Escherichia coli [26] = experiment: Bactericidal activity against Escherichia coli DH10beta harboring pHuLUC3 after 18 to 20 hrs by microdilution method; type: functional; how it was run: as §2
Enterococcus faecalis [27] = experiment: Bactericidal activity against vancomycin resistant Enterococcus faecalis 501 after 18 to 20 hrs by broth microdilution method; type: functional; how it was run: as §6
Staphylococcus aureus [28] = experiment: Antibacterial activity against methicillin-resistant Staphylococcus aureus USA300 by broth microdilution method

Row | Compound | MBC (Bacillus subtilis [1]) [µg/mL] | MBC (Streptococcus pneumoniae [2]) [µg/mL] | MIC (Staphylococcus aureus [3]) [µg/mL] | MIC (Escherichia coli [4]) [µg/mL] | Stability [5] | MIC [6] [µg/mL] | MIC (Staphylococcus aureus [7]) [µg/mL] | MBC (Staphylococcus aureus [8]) [µg/mL] | Stability [9] | MIC (Pseudomonas aeruginosa) [µg/mL] | MIC (Acinetobacter baumannii [10]) [µg/mL] | MIC (Escherichia coli [11]) [µg/mL] | MIC (Klebsiella pneumoniae [12]) [µg/mL] | solubility [13] | MIC (Acinetobacter baumannii [14]) [µg/mL] | MIC (Bacillus subtilis [15]) [µg/mL] | MIC (Enterococcus faecalis [16]) [µg/mL] | MIC (Escherichia coli [17]) [µg/mL] | MBC [18] [µg/mL] | Stability [21] | other results
1 | O=C(c1ccccc1F)N(/N=N/c1ccc([N+](=O)[O-])cc1C(F)(F)F)c1ccc([N+](=O)[O-])cc1C(F)(F)F | > 64 | 1 (≈ 1.83 µM) | 0.5 (≈ 0.917 µM) | > 128 | Stable | 16 (≈ 29.3 µM) | 0.25 (≈ 0.458 µM) | 0.5 (≈ 0.917 µM) | Stable | > 128 | > 128 | > 128 | > 128 | Soluble | > 128 | 2 (≈ 3.67 µM) | > 128 | > 128 | 128 (≈ 235 µM) | Stable | MIC (Streptococcus pneumoniae [19]): 0.5 µg/mL (≈ 0.917 µM); Cells with intact membrane (Staphylococcus aureus [20]): 103.8%; MBC (Staphylococcus aureus [22]): 4 µg/mL (≈ 7.34 µM); MIC (Klebsiella pneumoniae [23]): > 128 µg/mL; MIC (Saccharomyces cerevisiae): > 128 µg/mL
2 | CC[N+](/C=C/C(=O)OC)(CC)CC.O=[N+]([O-])c1ccc(/N=N/[N-]c2ccc([N+](=O)[O-])cc2C(F)(F)F)c(C(F)(F)F)c1 | – | – | – | – | Stable | – | – | – | Stable | – | – | – | – | Soluble | – | – | – | – | – | Stable | –
3 | CC1(C)S[C@@H]2[C@H](NC(=O)[C@H](N)c3ccccc3)C(=O)N2[C@H]1C(=O)O [AMPICILLIN] | – | – | – | – | – | – | – | – | – | – | – | – | – | – | – | – | – | – | – | – | MIC [24]: 128 µg/mL (≈ 366 µM)
4 | CC(=O)N(/N=N/c1ccc([N+](=O)[O-])cc1C(F)(F)F)c1ccc([N+](=O)[O-])cc1C(F)(F)F | 4 (≈ 8.6 µM) | 0.5 (≈ 1.07 µM) | 0.25 (≈ 0.537 µM) | 64 (≈ 138 µM) | Stable | 16 (≈ 34.4 µM) | 0.25 (≈ 0.537 µM) | 0.25 (≈ 0.537 µM) | Stable | > 128 | > 128 | > 128 | > 128 | Soluble | > 128 | 0.125 (≈ 0.269 µM) | 4 (≈ 8.6 µM) | 1 (≈ 2.15 µM) | 128 (≈ 275 µM) | Stable | MBC (Escherichia coli [25]): > 128 µg/mL; MBC (Escherichia coli [26]): > 128 µg/mL; MBC (Enterococcus faecalis [27]): > 128 µg/mL; MIC (Streptococcus pneumoniae [19]): 0.06 µg/mL (≈ 0.129 µM); Cells with intact membrane (Staphylococcus aureus [20]): 103%; MBC (Staphylococcus aureus [22]): 0.5 µg/mL (≈ 1.07 µM); MIC (Klebsiella pneumoniae [23]): > 128 µg/mL; MIC (Saccharomyces cerevisiae): > 128 µg/mL
5 | CN[C@H](CC(C)C)C(=O)N[C@H]1C(=O)N[C@@H](CC(N)=O)C(=O)N[C@H]2C(=O)N[C@H]3C(=O)N[C@H](C(=O)N[C@H](C(=O)O)c4cc(O)cc(O)c4-c4cc3ccc4O)[C@H](O)c3ccc(c(Cl)c3)Oc3cc2cc(c3O[C@@H]2O[C@H](CO)[C@@H](O)[C@H](O)[C@H]2O[C@H]2C[C@](C)(N)[C@H](O)[C@H](C)O2)Oc2ccc(cc2Cl)[C@H]1O [VANCOMYCIN] | – | – | – | – | – | – | – | – | – | – | – | – | – | – | – | – | – | – | – | – | MIC [24]: 45 µg/mL (≈ 31.1 µM); MIC (Staphylococcus aureus [28]): 0.25 to 2 µg/mL (≈ 0.173 to 1.38 µM)
6 | CCN(CC)CC.O=[N+]([O-])c1ccc(/N=N/Nc2ccc([N+](=O)[O-])cc2C(F)(F)F)c(C(F)(F)F)c1 | – | – | – | – | Stable | – | – | – | Stable | – | – | – | – | Soluble | – | – | – | – | – | Stable | –
7 | CCOC(=O)/C=C/[N+](CC)(CC)CC.O=[N+]([O-])c1ccc(/N=N/[N-]c2ccc([N+](=O)[O-])cc2C(F)(F)F)c(C(F)(F)F)c1 | – | – | – | – | Stable | – | – | – | Stable | – | – | – | – | Soluble | – | – | – | – | – | Stable | –
8 | CO/N=C(\C(=O)N[C@@H]1C(=O)N2C(C(=O)O)=C(CSc3nc(=O)c(O)nn3C)CS[C@H]12)c1csc(N)n1 [CEFTRIAXONE] | – | – | – | – | – | – | – | – | – | – | – | – | – | – | – | – | – | – | – | – | MIC [24]: 32 µg/mL (≈ 57.7 µM)
9 | FC(F)(F)c1cc(Cl)ccc1/N=N/Nc1ccc(Cl)cc1C(F)(F)F | 32 (≈ 79.6 µM) | 1 (≈ 2.49 µM) | 1 (≈ 2.49 µM) | > 128 | Stable | 8 (≈ 19.9 µM) | 1 to 128 (≈ 2.49 to 318 µM) | 1 (≈ 2.49 µM) | Stable | > 128 | > 128 | > 128 | > 128 | Soluble | > 128 | 1 (≈ 2.49 µM) | 2 (≈ 4.97 µM) | 2 (≈ 4.97 µM) | 128 (≈ 318 µM) | Stable | MBC (Escherichia coli [25]): > 128 µg/mL; MBC (Enterococcus faecalis [27]): > 128 µg/mL; MIC (Streptococcus pneumoniae [19]): 0.5 µg/mL (≈ 1.24 µM); Cells with intact membrane (Staphylococcus aureus [20]): 31.2%; MBC (Staphylococcus aureus [22]): 1 µg/mL (≈ 2.49 µM); MIC (Klebsiella pneumoniae [23]): > 128 µg/mL; MIC (Saccharomyces cerevisiae): > 128 µg/mL

Reference: ChEMBL document CHEMBL3994613, “Diaryltriazenes as antibacterial agents against methicillin resistant Staphylococcus aureus (MRSA) and Mycobacterium smegmatis” (Eur J Med Chem, 2017)
